Data on 28 compounds can be found in ChEMBL document CHEMBL1130344, “Discovery of TBC11251, a potent, long acting, orally active endothelin receptor-A selective antagonist” (J Med Chem, 1997).

pIC50, pKi: −log10 of the molar value. Active and inactive are the calls of the source. No cut-off for these calls is given here. Bounds are passed on as bounds.

Data set [1] has as its target T1, Endothelin-1 receptor (Homo sapiens, UniProt P25101).
T1 sequence (P25101 whole entry): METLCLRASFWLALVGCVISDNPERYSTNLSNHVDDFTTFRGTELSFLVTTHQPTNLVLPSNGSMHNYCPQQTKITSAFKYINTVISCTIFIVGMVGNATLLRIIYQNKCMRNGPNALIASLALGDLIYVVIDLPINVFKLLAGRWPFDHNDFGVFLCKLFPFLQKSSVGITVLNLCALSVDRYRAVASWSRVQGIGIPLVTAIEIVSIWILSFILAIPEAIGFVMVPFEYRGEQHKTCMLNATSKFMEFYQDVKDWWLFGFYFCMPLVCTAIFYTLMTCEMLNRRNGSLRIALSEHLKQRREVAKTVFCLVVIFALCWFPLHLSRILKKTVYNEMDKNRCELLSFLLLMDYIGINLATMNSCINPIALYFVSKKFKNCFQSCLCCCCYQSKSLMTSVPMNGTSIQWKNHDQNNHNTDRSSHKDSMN
Put plainly: In vitro inhibition of endothelin binding to human Endothelin A receptor using [125I]-labeled ET-1 competition assay. An outline of the steps: (§1)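 Membranes in 30 mM HEPES pH 7.4 with 150 mM NaCl, 5 mM MgCl2 and 0.05% bacitracin: […] for ET_B (ET_B from COS 7 cells transfected with human ET_B DNA). Competition against 4 pM [125I]ET-1, 0.25% DMSO final, in triplicate, for 16–18 h at 24 °C. Nonspecific binding with 100 nM ET-1. Bound radioactivity gamma-counted after centrifugation.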

Data set [2] addresses T2, Endothelin receptor type B (Homo sapiens, UniProt P24530).
T2 sequence (P24530 whole entry): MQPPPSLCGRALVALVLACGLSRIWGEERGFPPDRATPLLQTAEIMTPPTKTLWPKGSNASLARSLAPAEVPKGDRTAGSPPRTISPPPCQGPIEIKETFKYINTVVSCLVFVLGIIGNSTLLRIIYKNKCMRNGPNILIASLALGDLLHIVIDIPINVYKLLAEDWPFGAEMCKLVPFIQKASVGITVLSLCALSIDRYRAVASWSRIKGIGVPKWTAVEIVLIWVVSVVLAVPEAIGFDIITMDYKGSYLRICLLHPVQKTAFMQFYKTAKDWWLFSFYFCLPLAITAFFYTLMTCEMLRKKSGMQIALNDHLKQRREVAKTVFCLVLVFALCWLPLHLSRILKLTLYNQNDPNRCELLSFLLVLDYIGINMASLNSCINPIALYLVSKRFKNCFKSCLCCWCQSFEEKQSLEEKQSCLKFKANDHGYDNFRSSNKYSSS
Kind of data set: In vitro inhibition of endothelin binding to human Endothelin B receptor using [125I]-labeled ET-1 competition assay. An outline of the steps:
as §1

The nature of data set [3]: Oral bioavailability in rat. The note with it: in vivo. It counts as ADME, organism-based. In a few lines:
(§2)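 Rats (48 h post-surgery recovery) received 20–50 mg/kg at 1 mL/kg iv or 10 mL/kg po. Serial caudal-vein blood samples were taken over 24 h, and plasma was stored at -20 °C until assay. Bioavailability came from comparing dose and AUC.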

Data set [4] concerns Rattus norvegicus. Put plainly: The compound was tested in vivo for percent inhibition in ET-1 challenge in rats at 15 mg/kg; not active. It counts as functional, organism-based. Details: dose 15 mg/kg. In a few lines: (§3)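 Male Sprague–Dawley rats (250–350 g) were cannulated (femoral artery/vein) under methohexital, then restrained conscious with 60 min recovery. Autonomic blockade used iv atropine methyl nitrate 3 mg/kg plus propranolol 2 mg/kg. Vehicle was 1 M Tris base or sodium bicarbonate.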

A short description of data set [5]: Serum half life in rat. It counts as ADME, organism-based. In a few lines:
as §2

Data set [6] deals with Rattus norvegicus. Kind of data set: The compound was tested in vivo for percent inhibition in ET-1 challenge in rats at 15 mg/kg. The data set is classed as functional. An outline of the steps: as §3
Data set [7] is described as follows: Phosphoinositol hydrolysis in TE671 or transfected cos 7 cells. It counts as functional, cell-based. The note with it: read-out: pA2 (converted). An outline of the steps:
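TE 671 or transfected COS 7 cells were grown to confluence, then labelled for 16 h with [3H]myoinositol in inositol-free RPMI with 10% inositol-free FCS at 37 °C, 6% CO2. They were preincubated 10 min in LiCl-containing HEPES buffer pH 7.4 ± test compound, then given ET-1 at varying concentrations for 45 min. Inositol phosphates were extracted with ice-cold methanol (Berridge method), and well protein was measured by BCA.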

The test system of data set [8] is Rattus norvegicus. Kind of data set: The compound was tested in vivo for percent inhibition in ET-1 challenge in rats at 60 mg/kg. The data set is classed as functional. An outline of the steps:
as §3

Data set [9] is described as follows: The serum half life of the compound. It counts as ADME, cell-free.
Data set [10] can be described thus: Oral bioavailability in dog. It counts as ADME, organism-based, Canis lupus familiaris. The note with it: in vivo. An outline of the steps:
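Dogs (7 days post-surgery recovery) were dosed iv at 1 mL/kg via the right saphenous vein, or by oral gavage at 2 mL/kg plus an aqueous flush after overnight fasting. Routes were crossed over 7 days later. Plasma levels were followed over 24 h, and bioavailability came from comparing dose and AUC.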

The subject of data set [11] is Rattus norvegicus. Put plainly: In vivo efficacy in acute hypoxia induced pulmonary hypertension in rats following intravenous administration. The data set is classed as functional, organism-based.
The target of data set [12] is T1, Endothelin-1 receptor. Kind of data set: Binding affinity against human Endothelin A receptor.
The subject of data set [13] is Rattus norvegicus. Put plainly: In vivo efficacy in acute hypoxia induced pulmonary hypertension in rats following oral administration. The data set is classed as functional, organism-based.

In the case of `Cc1noc(NS(=O)(=O)c2ccsc2C(Cc2ccc3c(c2)OCO3)N(C)C)c1Cl` (stereo not given), the figures for the pIC50 in data set [1] and in data set [2] were 4.68 and < 4.00, respectively.

For the compound `Cc1ccc(NC(=O)c2sccc2S(=O)(=O)Nc2onc(C)c2Cl)cc1`, the bioavailability in data set [3] is 0%. For the same compound, the inhibition entry in data set [4] was “inactive”. The half-life in [5] is < 0.5 h.

Regarding `Cc1noc(NS(=O)(=O)c2ccsc2C(=O)NC(=O)c2ccc3c(c2)OCO3)c1Br`, the pIC50 in data set [1] is 6.05; in data set [2] it was 4.43.

In the case of `Cc1noc(NS(=O)(=O)c2ccsc2C(=O)c2ccc3c(c2)OCO3)c1Br`, the pIC50 in data set [1] is 5.70; in data set [2], 4.81.

`Cc1noc(NS(=O)(=O)c2ccsc2C(O)Cc2ccc3c(c2)OCO3)c1Cl` (stereo not given): the negative logarithm of the IC50 (pIC50) in data set [1] was 7.25; in data set [2] it was 4.80.

On to `CC#N.Cc1noc(NS(=O)(=O)c2ccsc2C(=O)Cc2cc3c(cc2C#N)OCO3)c1Cl`, for which the pIC50 is 8.89 in data set [1] and 6.14 in [2]. The inhibition in vivo at 15 mg/kg in [6] amounted to 52%. Moreover, the Kb in data set [7] was 10 nM.

For `Cc1noc(NS(=O)(=O)c2ccsc2C(=O)Nc2ccc3c(c2C)OCO3)c1Cl`, the pIC50 in [1] is 8.52; in data set [2], 3.45. Also, the inhibition in vivo at 15 mg/kg in data set [6] is 14%.

Regarding `Cc1ccc(CC(=O)c2sccc2S(=O)(=O)Nc2onc(C)c2Cl)c(C)c1`, the pIC50 in data set [1] is 9.01.

Consider `Cc1ccc(CC(=O)c2sccc2S(=O)(=O)Nc2onc(C)c2Br)c(C)c1`, for which the pIC50 is 9.12 in data set [1] and 5.46 in data set [2].

With `Cc1noc(NS(=O)(=O)c2ccsc2/C(Cc2ccc3c(c2)OCO3)=N\O)c1Cl`, the pIC50 in data set [1] is 5.96; in data set [2] it was 5.38.

In data set [3], `Cc1cc2c(cc1CC(=O)c1sccc1S(=O)(=O)Nc1onc(C)c1C)OCO2` gave a bioavailability of 100%. Besides, in [5], the half-life was 7 h. Moreover, in data set [6], testing at 15 mg/kg gave an inhibition in vivo of 33%.

In the case of `CC(=O)c1c(NC(=O)c2sccc2S(=O)(=O)Nc2onc(C)c2Cl)ccc2c1OCO2`, the pIC50 was 8.00 in data set [1] and 4.49 in data set [2]. In [3], this compound returned a bioavailability of 27%. In data set [5], this compound showed a half-life of 2.5 h. In data set [6], this compound showed an inhibition in vivo at 15 mg/kg of 18%.

In the case of `Cc1noc(NS(=O)(=O)c2ccsc2C(C)(O)Cc2ccc3c(c2)OCO3)c1Cl` (stereo not given), the pIC50 in data set [1] is 4.65; in data set [2], < 4.00.

Turning to `Cc1noc(NS(=O)(=O)c2ccsc2C(=O)Nc2ccc3c(c2)OCO3)c1Br`, the bioavailability in data set [3] worked out at 0%. Further, in [4], the inhibition entry is “inactive”. In data set [5], the half-life was < 0.5 h.

In the case of `Cc1noc(NS(=O)(=O)c2ccsc2C(=O)Nc2ccc3c(c2C#N)OCO3)c1Cl`, the pIC50 was 8.47 in data set [1] and 4.39 in data set [2]. The compound further registered a bioavailability in data set [3] of 8%. This compound showed a half-life in data set [5] of 2.5 h. At 15 mg/kg the inhibition in vivo in data set [6] was 8%.

As for `Cc1ccc(CC(=O)c2sccc2S(=O)(=O)Nc2onc(C)c2C)cc1`, the pIC50 is 7.57 in [1] and 4.53 in data set [2].

Regarding `Cc1noc(NS(=O)(=O)c2ccsc2C2(Cc3ccc4c(c3)OCO4)OCCO2)c1Cl`, the pIC50 in [1] was 6.91; in [2] it was 5.68.

Turning to `Cc1noc(NS(=O)(=O)c2ccsc2C(=O)N2CCN(Cc3ccc4c(c3)OCO4)CC2)c1Cl`, the pIC50 in [1] is 4.71.

`Cc1ccc(CC(=O)c2sccc2S(=O)(=O)Nc2onc(C)c2Br)cc1` gave a pIC50 in [1] of 7.70.

Take `Cc1noc(NS(=O)(=O)c2ccsc2C(=O)Cc2ccc3c(c2)OCO3)c1Cl`: the values for the pIC50 in data set [1] and in data set [2] were 7.74 and 5.15, respectively. The bioavailability in [3] is 30%. In data set [8], this compound displayed an inhibition in vivo at 60 mg/kg of 41%. Besides, in [5], the half-life is 1.5 h. Moreover, in data set [7], the Kb is 178 nM.

Turning to `Cc1noc(NS(=O)(=O)c2ccsc2C(=O)Cc2ccc3c(c2)OCO3)c1Br`, the pIC50 in data set [1] was 7.85.

In turn, `COc1cc(C#N)c(NC(=O)c2sccc2S(=O)(=O)Nc2onc(C)c2Cl)cc1OC` gave a bioavailability in [3] of 2%. Further, the half-life in data set [5] is < 0.15 h. Further, the inhibition in vivo at 15 mg/kg in [6] is 50%.

As for `Cc1noc(NS(=O)(=O)c2ccsc2C(=O)Cc2ccc3c(c2)OCO3)c1C`, in data set [2], the negative-log IC50 (pIC50) was 4.57.

`Cc1ccc(C)c(CC(=O)c2sccc2S(=O)(=O)Nc2onc(C)c2Cl)c1` gave a pIC50 in [1] of 8.14.

Regarding `COc1cccc(CC(=O)c2sccc2S(=O)(=O)Nc2onc(C)c2Cl)c1`, the pIC50 in data set [1] is 7.52; in data set [2], 4.72.

In the case of `Cc1cc2c(cc1CC(=O)c1sccc1S(=O)(=O)Nc1noc(C)c1Cl)OCO2`, the pIC50 in data set [2] is 5.41. The Kb in data set [7] is 3.39 nM.

As to `COc1ccc(NC(=O)c2sccc2S(=O)(=O)Nc2onc(C)c2Cl)c(C)c1`, the half-life in data set [9] is < 9 min. Also, the inhibition in vivo at 15 mg/kg in [6] is 33%.

With `Cc1cc2c(cc1CC(=O)c1sccc1S(=O)(=O)Nc1onc(C)c1Cl)OCO2` [SITAXENTAN], the pIC50 in data set [1] is 8.85; in data set [2], 5.01. For the same compound, the bioavailability in data set [10] stood at 90%; in data set [3], 60%. For the same compound, the results for the EC50 in data set [11] and in [13] were 0.5 mg/kg and 1 mg/kg, respectively. The pKi in data set [12] was 9.37. In data set [5], this compound gave a half-life of 6.7 h. The compound also gave an inhibition in vivo at 15 mg/kg in data set [6] of 41%. Besides, the Kb in [7] is 10 nM.
